The compounds below were run on SNB-19 (assay: Growth inhibition of human SNB19 cells after 48 hrs by sulforhodamine B assay). Conditions: SNB-19, 48 h.
Type: functional
Procedure, shortened: (§1)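 NCI in vitro panel screen. Compounds tested at five 10-fold dilutions, 10^-4 to 10^-8 M. Cells in 96-well plates were exposed for the last 48 h of a 72 h incubation. Viability/growth was read by sulforhodamine B protein assay. GI50 is the concentration giving 50% growth inhibition. Values beyond the tested range are reported as greater or less than the maximum or minimum concentration.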

Row | SMILES | GI50
1 | CCOC(=O)/C(=C/N1CCN(C(=O)c2ccco2)C1=S)C(=O)c1ccccc1 | 35.6 µM

Each compound was assayed on EKVX (assay: Growth inhibition of human EKVX cells after 48 hrs by sulforhodamine B assay). Conditions: not given.
Type: functional
Procedure, shortened: (§2)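 NCI screen panel. Five 10-fold concentrations from 10^-4 to 10^-8 M. Exposure for the last 48 h of a 72 h incubation. Growth estimated by sulforhodamine B protein assay. GI50 is the concentration giving 50% growth inhibition. Where that level was not reached or was exceeded, the value is given as above or below the highest or lowest concentration tested.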

Row | SMILES | GI50
2 | CCOC(=O)/C(=C/N1CCN(C(=O)c2ccco2)C1=S)C(=O)c1ccccc1 | 9.5 µM

The compounds below were run on CAKI-1 (assay: Growth inhibition of human Caki1 cells after 48 hrs by sulforhodamine B assay). Conditions: CAKI-1, 48 h.
Type: functional
Procedure, shortened: as §2

Row | SMILES | GI50
3 | CCOC(=O)/C(=C/N1CCN(C(=O)c2ccco2)C1=S)C(=O)c1ccccc1 | 15.9 µM

Each compound was assayed on PC-3 (assay: Growth inhibition of human PC3 cells after 48 hrs by sulforhodamine B assay). Conditions: PC-3, 48 h.
Type: functional
Procedure, shortened: as §2

Row | SMILES | GI50
4 | CCOC(=O)/C(=C/N1CCN(C(=O)c2ccco2)C1=S)C(=O)c1ccccc1 | 19.4 µM

What follows are compounds tested on U-251 (assay: Growth inhibition of human U251 cells after 48 hrs by sulforhodamine B assay). Conditions: U-251, 48 h.
Type: functional
Procedure, shortened: as §1

Row | SMILES | GI50
5 | CCOC(=O)/C(=C/N1CCN(C(=O)c2ccco2)C1=S)C(=O)c1ccccc1 | 11.5 µM

The compounds below were run on CCRF-CEM (assay: Growth inhibition of human CCRF-CEM cells after 48 hrs by sulforhodamine B assay). Conditions: not given.
Type: functional
Procedure, shortened: as §2

Row | SMILES | GI50
6 | CCOC(=O)/C(=C/N1CCN(C(=O)c2ccco2)C1=S)C(=O)c1ccccc1 | 15.6 µM

These compounds were tested on HCT-116 (assay: Growth inhibition of human HCT116 cells after 48 hrs by sulforhodamine B assay). Conditions: HCT-116, 48 h.
Type: functional
Procedure, shortened: as §2

Row | SMILES | GI50
7 | CCOC(=O)/C(=C/N1CCN(C(=O)c2ccco2)C1=S)C(=O)c1ccccc1 | 8.9 µM

Each compound was assayed on BT-549 (assay: Growth inhibition of human BT549 cells after 48 hrs by sulforhodamine B assay). Conditions: BT-549, 48 h.
Type: functional
Procedure, shortened: as §2

Row | SMILES | GI50
8 | CCOC(=O)/C(=C/N1CCN(C(=O)c2ccco2)C1=S)C(=O)c1ccccc1 | 9 µM

Each compound was assayed on OVCAR-4 (assay: Growth inhibition of human OVCAR4 cells after 48 hrs by sulforhodamine B assay). Conditions: OVCAR-4, 48 h.
Type: functional
Procedure, shortened: as §2

Row | SMILES | GI50
9 | CCOC(=O)/C(=C/N1CCN(C(=O)c2ccco2)C1=S)C(=O)c1ccccc1 | 31 µM

Each compound was assayed on NCI-H460 (assay: Growth inhibition of human NCI-H460 cells after 48 hrs by sulforhodamine B assay). Conditions: NCI-H460, 48 h.
Type: functional
Procedure, shortened: as §2

Row | SMILES | GI50
10 | CCOC(=O)/C(=C/N1CCN(C(=O)c2ccco2)C1=S)C(=O)c1ccccc1 | 4.9 µM

What follows are compounds tested on TK-10 (assay: Growth inhibition of human TK10 cells after 48 hrs by sulforhodamine B assay). Conditions: TK-10, 48 h.
Type: functional
Procedure, shortened: as §1

Row | SMILES | GI50
11 | CCOC(=O)/C(=C/N1CCN(C(=O)c2ccco2)C1=S)C(=O)c1ccccc1 | 12.4 µM

The compounds below were run on K562 (assay: Growth inhibition of human K562 cells after 48 hrs by sulforhodamine B assay). Conditions: K562, 48 h.
Type: functional
Procedure, shortened: as §2

Row | SMILES | GI50
12 | CCOC(=O)/C(=C/N1CCN(C(=O)c2ccco2)C1=S)C(=O)c1ccccc1 | 17.7 µM

These compounds were tested on SF-268 (assay: Growth inhibition of human SF268 cells after 48 hrs by sulforhodamine B assay). Conditions: SF-268, 48 h.
Type: functional
Procedure, shortened: as §2

Row | SMILES | GI50
13 | CCOC(=O)/C(=C/N1CCN(C(=O)c2ccco2)C1=S)C(=O)c1ccccc1 | 7.2 µM

What follows are compounds tested on MOLT-4 (assay: Growth inhibition of human MOLT4 cells after 48 hrs by sulforhodamine B assay). Conditions: MOLT-4, 48 h.
Type: functional
Procedure, shortened: as §2

Row | SMILES | GI50
14 | CCOC(=O)/C(=C/N1CCN(C(=O)c2ccco2)C1=S)C(=O)c1ccccc1 | 19.6 µM

The compounds below were run on A549 (assay: Growth inhibition of human A549 cells after 48 hrs by sulforhodamine B assay). Conditions: A549, 48 h.
Type: functional
Procedure, shortened: as §2

Row | SMILES | GI50
15 | CCOC(=O)/C(=C/N1CCN(C(=O)c2ccco2)C1=S)C(=O)c1ccccc1 | 11.6 µM

What follows are compounds tested on SK-MEL-5 (assay: Growth inhibition of human SK-MEL-5 cells after 48 hrs by sulforhodamine B assay). Conditions: SK-MEL-5, 48 h.
Type: functional
Procedure, shortened: as §2

Row | SMILES | GI50
16 | CCOC(=O)/C(=C/N1CCN(C(=O)c2ccco2)C1=S)C(=O)c1ccccc1 | < 0.005 µM

The compounds below were run on SF-295 (assay: Growth inhibition of human SF295 cells after 48 hrs by sulforhodamine B assay). Conditions: SF-295, 48 h.
Type: functional
Procedure, shortened: as §2

Row | SMILES | GI50
17 | CCOC(=O)/C(=C/N1CCN(C(=O)c2ccco2)C1=S)C(=O)c1ccccc1 | 16.4 µM

The compounds below were run on OVCAR-3 (assay: Growth inhibition of human OVCAR-3 cells after 48 hrs by sulforhodamine B assay). Conditions: OVCAR-3, 48 h.
Type: functional
Procedure, shortened: as §2

Row | SMILES | GI50
18 | CCOC(=O)/C(=C/N1CCN(C(=O)c2ccco2)C1=S)C(=O)c1ccccc1 | 20.2 µM

These compounds were tested on MT4 (assay: Antiproliferative activity against human MT4 cells assessed as reduction of growth by MTT assay). Conditions: not given.
Type: functional, cell-based
Procedure, shortened: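 MT-4 lymphoblastoid T cells (ATCC) in RPMI 1640 with 10% FCS, penicillin/streptomycin, checked for mycoplasma. 1 × 10⁴ mock-infected cells per well with serial dilutions from a 100 mM DMSO stock. Incubated 4 days at 37 °C, viable cells counted by MTT. IC50 versus untreated controls by linear regression. Mean of three separate experiments.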

Row | SMILES | IC50
19 | CCOC(=O)/C(=C/N1CCN(C(=O)c2ccco2)C1=S)C(=O)c1ccccc1 | 4 µM

What follows are compounds tested on NCI-H322M (assay: Growth inhibition of human NCI-H322M cells after 48 hrs by sulforhodamine B assay). Conditions: not given.
Type: functional
Procedure, shortened: as §2

Row | SMILES | GI50
20 | CCOC(=O)/C(=C/N1CCN(C(=O)c2ccco2)C1=S)C(=O)c1ccccc1 | 14.2 µM

What follows are compounds tested on HOP-62 (assay: Growth inhibition of human HOP62 cells after 48 hrs by sulforhodamine B assay). Conditions: HOP-62, 48 h.
Type: functional
Procedure, shortened: as §2

Row | SMILES | GI50
21 | CCOC(=O)/C(=C/N1CCN(C(=O)c2ccco2)C1=S)C(=O)c1ccccc1 | 17.3 µM

What follows are compounds tested on HT-29 (assay: Growth inhibition of human HT-29 cells after 48 hrs by sulforhodamine B assay). Conditions: HT-29, 48 h.
Type: functional
Procedure, shortened: as §2

Row | SMILES | GI50
22 | CCOC(=O)/C(=C/N1CCN(C(=O)c2ccco2)C1=S)C(=O)c1ccccc1 | 19.2 µM

These compounds were tested on COLO 205 (assay: Growth inhibition of human COLO205 cells after 48 hrs by sulforhodamine B assay). Conditions: COLO 205, 48 h.
Type: functional
Procedure, shortened: as §2

Row | SMILES | GI50
23 | CCOC(=O)/C(=C/N1CCN(C(=O)c2ccco2)C1=S)C(=O)c1ccccc1 | 19.2 µM

These compounds were tested on SN12C (assay: Growth inhibition of human SN12C cells after 48 hrs by sulforhodamine B assay). Conditions: not given.
Type: functional
Procedure, shortened: as §1

Row | SMILES | GI50
24 | CCOC(=O)/C(=C/N1CCN(C(=O)c2ccco2)C1=S)C(=O)c1ccccc1 | 8.1 µM

Reference: ChEMBL document CHEMBL1138555, “N-acylated and N,N'-diacylated imidazolidine-2-thione derivatives and N,N'-diacylated tetrahydropyrimidine-2(1H)-thione analogues: synthesis and antiproliferative activity” (Eur J Med Chem, 2009)
